From ChEMBL document CHEMBL5136969, “A niclosamide-tobramycin hybrid adjuvant potentiates cefiderocol against P. aeruginosa” (2021)
Active and inactive are the calls of the source.

Tests used:
Pseudomonas aeruginosa [1] = experiment: Antibacterial activity against MDR clinical isolate Pseudomonas aeruginosa PA260 assessed as reduction in bacterial growth after 18 hrs by microbroth dilution method; format: functional
Procedure, shortened: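 CLSI broth microdilution. Overnight cultures were adjusted in saline to 0.5 McFarland, diluted 1:50 in Mueller-Hinton broth (MHB), and inoculated at about 5 × 10^5 CFU/mL. Agents were 2-fold serially diluted in MHB, mixed 1:1 with inoculum, and held at 37 °C for 18 h. MIC was the lowest concentration with no visible turbidity, confirmed at 590 nm.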

Pseudomonas aeruginosa [2] = experiment: Potentiation of moxifloxacin-induced antibiotic activity against Pseudomonas aeruginosa PA260 assessed as MIC fold reduction in ID-CAMHB condition at 8 ug/ml after 18 hrs by microbroth dilution method; format: functional, organism-based; conditions: dose 8.0 µg/ml
Pseudomonas aeruginosa [3] = experiment: Potentiation of aztreonam-induced antibiotic activity against Pseudomonas aeruginosa PAO1 assessed as MIC fold reduction at 8 ug/ml after 18 hrs by microbroth dilution method; format: functional; conditions: dose 8 µg/ml
Procedure, shortened: (§1)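 Initial screen in MHB using a fixed 8 μg mL−1 of adjuvant combined with each antibiotic under 2-fold dilution. Broth microdilution used about 5 × 10^5 CFU/mL at 37 °C for 18 h, with visible turbidity read and confirmed at 590 nm. Fold-potentiation = antibiotic MIC alone ÷ antibiotic MIC with adjuvant.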

Pseudomonas aeruginosa [4] = experiment: Potentiation of cotrimoxazole-induced antibiotic activity against Pseudomonas aeruginosa PAO1 assessed as MIC fold reduction at 8 ug/ml after 18 hrs by microbroth dilution method; format: functional; conditions: dose 8 µg/ml
Procedure, shortened: (§2)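 Adjuvant held at a fixed 8 μg/mL while the antibiotic was 2-fold serially diluted in Mueller-Hinton broth (MHB), per CLSI microbroth dilution. Overnight cultures were adjusted in saline to 0.5 McFarland, then diluted 1:50 in MHB to about 5 × 10^5 CFU/mL final, and incubated 18 h at 37 °C. MIC was the lowest concentration with no visible turbidity, confirmed at 590 nm. Fold potentiation = MIC alone / MIC with adjuvant.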

Escherichia coli [5] = experiment: Antibacterial activity against Escherichia coli ATCC 25922 assessed as reduction in bacterial growth after 18 hrs by microbroth dilution method; format: functional
Procedure, shortened: (§3)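 CLSI microbroth dilution in MHB. Overnight cultures were adjusted to 0.5 McFarland in saline, diluted 1:50, and inoculated at about 5 × 10^5 CFU/mL. Agents were 2-fold serially diluted and incubated 18 h at 37 °C. MIC is the lowest concentration without visible turbidity, confirmed by absorbance at 590 nm. Medium with and without cells served as controls.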

Pseudomonas aeruginosa [6] = experiment: Antibacterial activity against colistin-resistant clinical isolate Pseudomonas aeruginosa PA101243 assessed as reduction in bacterial growth by measuring FIC index after 18 hrs by microbroth dilution method; format: functional
Procedure, shortened: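 Checkerboard in MHB (iron-replete, not iron-depleted CAMHB). Cefiderocol was 2-fold serially diluted along one axis and the adjuvant along the other. Inoculum was 0.5 McFarland diluted 1:50, about 5 × 10^5 CFU/mL final. Incubation was 18 h at 37 °C, with turbidity read visually and confirmed at 590 nm. FIC was the MIC in combination over the MIC alone for each agent, and the FIC index was their sum. Cut-offs were ≤0.5 synergy, >0.5–4 additive, >4 antagonism.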

Escherichia coli [7] = experiment: Potentiation of doxycycline-induced antibiotic activity against Escherichia coli ATCC 25922 assessed as MIC fold reduction at 8 ug/ml after 18 hrs by microbroth dilution method; format: functional; conditions: dose 8 µg/ml; procedure, shortened: as §2
Klebsiella pneumoniae [8] = experiment: Antibacterial activity against Klebsiella pneumoniae KP113254 assessed as potentiation of cefiderocol antibacterial activity by measuring FIC after 18 hrs by microbroth dilution method; format: functional
Procedure, shortened: (§4)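 Checkerboard in MHB. Cefiderocol was 2-fold serially diluted along one axis and the adjuvant along the other. Inoculum was prepared from 0.5 McFarland saline suspensions diluted 1:50 in MHB, giving about 5 × 10^5 CFU/mL final. Plates ran 18 h at 37 °C, with turbidity confirmed at 590 nm. FIC = combination MIC ÷ MIC alone for each agent, and FIC index = sum of both. Interpretation: ≤0.5 synergy, >0.5–4 additive, >4 antagonism.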

Acinetobacter baumannii [9] = experiment: Antibacterial activity against Acinetobacter baumannii AB92247 assessed as reduction in bacterial growth after 18 hrs in presence of cefiderocol by microbroth dilution method; format: functional
Procedure, shortened: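 Checkerboard in Mueller-Hinton broth: cefiderocol 2-fold diluted on one axis, adjuvant 2-fold on the other. Overnight cultures were adjusted to 0.5 McFarland in saline, diluted 1:50 in MHB, and inoculated at about 5 × 10^5 CFU/mL. Incubation was 18 h at 37 °C. Turbidity was read visually and confirmed at 590 nm. FIC index = FIC of antibiotic + FIC of adjuvant; ≤0.5 synergy, >4 antagonism.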

Acinetobacter baumannii [10] = experiment: Antibacterial activity against Acinetobacter baumannii LAC-4 assessed as reduction in bacterial growth after 18 hrs by microbroth dilution method; format: functional; procedure, shortened: as §3
Pseudomonas aeruginosa [11] = experiment: Potentiation of ceftazidime-induced antibiotic activity against MDR clinical isolate Pseudomonas aeruginosa PA264 assessed as MIC fold reduction at 8 ug/ml after 18 hrs by microbroth dilution method; format: functional, organism-based; conditions: dose 8.0 µg/ml; procedure, shortened: as §2
Pseudomonas aeruginosa [12] = experiment: Antibacterial activity against MDR clinical isolate Pseudomonas aeruginosa PA108590 assessed as reduction in bacterial growth after 18 hrs in presence of cefiderocol by microbroth dilution method; format: functional; procedure, shortened: as §4
Pseudomonas aeruginosa [13] = experiment: Potentiation of cefiderocol-induced antibiotic activity against Pseudomonas aeruginosa PAO1 assessed as MIC fold reduction at 8 ug/ml after 18 hrs by microbroth dilution method; format: functional; conditions: dose 8 µg/ml; procedure, shortened: as §1
Enterococcus faecium = experiment: Antibacterial activity against Enterococcus faecium ATCC 27270 assessed as reduction in bacterial growth after 18 hrs by microbroth dilution method; format: functional; procedure, shortened: as §3
Acinetobacter baumannii [14] = experiment: Potentiation of ceftazidime-induced antibiotic activity against Acinetobacter baumannii ATCC 17978 assessed as MIC fold reduction at 8 ug/ml after 18 hrs by microbroth dilution method; format: functional; conditions: dose 8 µg/ml; procedure, shortened: as §2
Acinetobacter baumannii [15] = experiment: Potentiation of rifampicin-induced antibiotic activity against Acinetobacter baumannii ATCC 17978 assessed as MIC fold reduction at 8 ug/ml after 18 hrs by microbroth dilution method; format: functional; conditions: dose 8 µg/ml
Pseudomonas aeruginosa [16] = experiment: Antibacterial activity against […] Pseudomonas aeruginosa PAO1 assessed as potentiation of cefiderocol antibacterial activity by measuring FIC index after 18 hrs by microbroth dilution method; format: functional; procedure, shortened: as §4
Acinetobacter baumannii [17] = experiment: Potentiation of ceftolozane-induced antibiotic activity against Acinetobacter baumannii ATCC 17978 assessed as MIC fold reduction at 8 ug/ml after 18 hrs by microbroth dilution method; format: functional; conditions: dose 8 µg/ml; procedure, shortened: as §2
Pseudomonas aeruginosa [18] = experiment: Potentiation of ceftazidime-induced antibiotic activity against Pseudomonas aeruginosa PAO1 assessed as MIC fold reduction at 8 ug/ml after 18 hrs by microbroth dilution method; format: functional; conditions: dose 8 µg/ml; procedure, shortened: as §2
Klebsiella pneumoniae [19] = experiment: Antibacterial activity against Klebsiella pneumoniae KP116381 assessed as reduction in bacterial growth after 18 hrs in presence of cefiderocol by microbroth dilution method; format: functional; procedure, shortened: as §4
Escherichia coli [20] = experiment: Potentiation of vancomycin-induced antibiotic activity against Escherichia coli ATCC 25922 assessed as MIC fold reduction at 8 ug/ml after 18 hrs by microbroth dilution method; format: functional; conditions: dose 8 µg/ml
Klebsiella pneumoniae [21] = experiment: Antibacterial activity against Klebsiella pneumoniae KP113250 assessed as reduction in bacterial growth after 18 hrs by microbroth dilution method; format: functional; procedure, shortened: as §3
Pseudomonas aeruginosa [22] = experiment: Potentiation of cefiderocol-induced antibiotic activity against MDR clinical isolate Pseudomonas aeruginosa PA264 assessed as MIC fold reduction at 8 ug/ml after 18 hrs by microbroth dilution method; format: functional, organism-based; conditions: dose 8.0 µg/ml; procedure, shortened: as §1
Enterococcus faecalis = experiment: Antibacterial activity against Enterococcus faecalis ATCC 29212 assessed as reduction in bacterial growth after 18 hrs by microbroth dilution method; format: functional; procedure, shortened: as §3

For `NC[C@H]1O[C@H](O[C@H]2[C@H](OCCCCc3cn(-c4ccc(NC(=O)c5cc(Cl)ccc5O)cc4)nn3)[C@@H](O[C@H]3O[C@H](CO)[C@@H](O)[C@H](N)[C@H]3O)[C@H](N)C[C@@H]2N)[C@H](N)C[C@@H]1O`, the MIC (Pseudomonas aeruginosa [1]) was over 128 µg/mL, the Activity (Pseudomonas aeruginosa [2]) was “Active” and the “fold change (FC)” value (Pseudomonas aeruginosa [3]) was 4. For the same molecule, the “fold change (FC)” value (Pseudomonas aeruginosa [4]) was 4, the MIC (Escherichia coli [5]) was over 128 µg/mL and the FIC (Pseudomonas aeruginosa [6]) was 0.125. For the same molecule, the “fold change (FC)” value (Escherichia coli [7]) was 4, the FIC (Klebsiella pneumoniae [8]) was 0.5 and the MIC (Acinetobacter baumannii [9]) was 8 µg/mL. The MIC (Acinetobacter baumannii [10]) was over 128 µg/mL, the Activity (Pseudomonas aeruginosa [11]) was “Active” and the MIC (Pseudomonas aeruginosa [12]) was 4 µg/mL. The “fold change (FC)” value (Pseudomonas aeruginosa [13]) was 4, the MIC (Enterococcus faecium) was over 128 µg/mL and the “fold change (FC)” value (Acinetobacter baumannii [14]) was 4. The “fold change (FC)” value (Acinetobacter baumannii [15]) was 4, the FIC (Pseudomonas aeruginosa [16]) was 0.258 and the “fold change (FC)” value (Acinetobacter baumannii [17]) was 4. The “fold change (FC)” value (Pseudomonas aeruginosa [18]) was 4, the MIC (Klebsiella pneumoniae [19]) was 0.25 µg/mL and the “fold change (FC)” value (Escherichia coli [20]) was 4. For the same molecule, the MIC (Klebsiella pneumoniae [21]) was over 128 µg/mL, the Activity (Pseudomonas aeruginosa [22]) was “Active” and the MIC (Enterococcus faecalis) was over 128 µg/mL.
